Source: ChEMBL document CHEMBL4130629 (J Med Chem, 2018)
In brackets after ≈: the same amount, converted by molar mass.

Legend:
MT2 = experiment: Cytotoxicity against human MT2 cells assessed as decrease in cell viability after 3 days […]; format: functional; details: MT2, 72 h
[1] = Half life in human liver microsomes; format: ADME, microsome
[2] = test system: Human immunodeficiency virus 1; experiment: Antiviral activity against ENV pseudotyped CCR5-tropic HIV1 […] infected in human HeLa67 cells after 3 days by luciferase reporter gene assay; format: functional, organism-based; details: Human immunodeficiency virus 1, HeLa67, 72 h
How it was run: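 Single-cycle infection with env-deleted, luciferase-reporter HIV-1 pseudotyped with the JRFL (CCR5) envelope, supplied by transfection; viral titers normalized by luminescence without compound. HeLa 67 cells were infected in the presence of compounds given as 3-fold serial dilutions made from 30 mM DMSO stocks.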

[3] = Permeability in human Caco2 cells; format: ADME, cell-based; details: Caco-2, read-out: permeability
[4] = Half life in rat liver microsomes; format: ADME, microsome
[5] = Volume of distribution at steady state in Sprague-Dawley rat at 1 mg/kg, iv; format: ADME, organism-based; details: in vivo, read-out: Vdss
How it was run: (§1)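 Male Sprague-Dawley rats (300−350 g) with jugular vein and/or bile duct cannulas, n = 3 per route; dosed as a solution in PEG-400/ethanol (90/10). The iv dose was 1 mg/kg given as a 0.5 min bolus, with jugular blood sampled from 2 to 1440 min. The po dose was 5 mg/kg after an overnight fast, sampled from 15 to 1440 min. Plasma was taken from EDTA blood.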

[6] = Metabolic stability in rat liver microsomes assessed as parent compound remaining after 10 mins; format: ADME, microsome; details: read-out: Stability
How it was run: (§2)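 Compound at 3 μM was incubated with human or rat liver microsomes, and the percentage of parent compound remaining was measured after 10 min.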

[7] = AUC in Sprague-Dawley rat at 5 mg/kg, po after 24 hrs; format: ADME, organism-based; design: time < 24 hr, dose 5 mg/kg, route oral; details: in vivo; how it was run: as §1
[8] = Half life in Sprague-Dawley rat at 1 mg/kg, iv; format: ADME, organism-based; details: in vivo
[9] = Metabolic stability in human liver microsomes assessed as parent compound remaining after 10 mins; format: ADME, microsome; details: read-out: Stability; how it was run: as §2
[10] = Oral bioavailability in Sprague-Dawley rat at 5 mg/kg; format: ADME, organism-based; details: in vivo; how it was run: as §1
[11] = Clearance in Sprague-Dawley rat at 1 mg/kg, iv; format: ADME, organism-based; details: in vivo
[12] = Aqueous solubility of the compound; format: physicochemical; details: buffer

| SMILES | half-life [1] | EC50 [2] | Papp [3] | half-life [4] | Vd [5] | remaining at 10 min [6] | AUC at 24 h [7] | half-life [8] | remaining at 10 min [9] | bioavailability [10] | clearance [11] | solubility [12] | CC50 (MT2) |
| --- | --- | --- | --- | --- | --- | --- | --- | --- | --- | --- | --- | --- | --- |
| COc1cnc(-c2cncnc2)c2[nH]cc(C(=O)C(=O)N3CCN(C(=O)c4ccccc4)CC3)c12 | > 1.67 h | 0.51 nM | 1.5 to 4.9 ×10⁻⁶ cm/s | > 1.67 h |  |  |  |  |  |  |  |  | > 300000 nM |
| COc1cnc(-n2cnc(C)n2)c2[nH]cc(C(=O)C(=O)N3CCN(C(=O)c4ccccc4)[C@H](C)C3)c12 |  | 0.18 nM | 12.8 ×10⁻⁶ cm/s |  | 0.34 L/kg | 98% | 88 µM·h | 3 h | 94% | 104% |  |  | > 300000 nM |
| O=C(C(=O)N1CCN(C(=O)c2ccccc2)CC1)c1c[nH]c2ccccc12 | > 1.67 h |  | > 10 ×10⁻⁶ cm/s | > 1.67 h |  |  |  |  |  |  |  |  |  |
| COc1cnc(-c2cncc(=O)[nH]2)c2[nH]cc(C(=O)C(=O)N3CCN(C(=O)c4ccccc4)CC3)c12 | > 1.67 h | 0.21 nM | 6.6 ×10⁻⁶ cm/s |  | 0.18 L/kg | 100% | 0.13 µM·h | 0.8 h | 100% | 0.43% | 5.6 mL/min/kg |  | > 300000 nM |
| COc1cnc(-n2cccn2)c2[nH]cc(C(=O)C(=O)N3CCN(C(=O)c4ccccc4)CC3)c12 | > 1.67 h | 0.58 nM | < 1.5 ×10⁻⁶ cm/s | > 1.67 h | 0.48 L/kg |  | 25.6 µM·h | 1.8 h |  | 77.1% | 5.6 mL/min/kg |  | 288000 nM |
| COc1cnc(-n2ccc(CO)n2)c2[nH]cc(C(=O)C(=O)N3CCN(C(=O)c4ccccc4)[C@H](C)C3)c12 |  | 0.14 nM |  |  | 1.1 L/kg | 90% | 1.99 µM·h | 2.9 h | 81% | 19% |  |  | > 300000 nM |
| COc1cnc(-c2cnccn2)c2[nH]cc(C(=O)C(=O)N3CCN(C(=O)c4ccccn4)[C@H](C)C3)c12 |  | 0.4 nM | 12.5 ×10⁻⁶ cm/s |  | 1.1 L/kg | 80% | 7.8 µM·h | 2.4 h | 95% | 61% | 8.8 mL/min/kg |  | > 300000 nM |
| CCNC(=O)c1ncn(-c2ncc(OC)c3c(C(=O)C(=O)N4CCN(C(=O)c5ccccc5)CC4)c[nH]c23)n1 |  | 0.14 nM | < 1.5 ×10⁻⁶ cm/s |  |  | 100% |  |  | 97% |  |  | 58 µg/mL (≈ 109 µM) | > 300000 nM |
| COc1cnc(-n2ccc(C)n2)c2[nH]cc(C(=O)C(=O)N3CCN(C(=O)c4ccccc4)[C@H](C)C3)c12 |  | 0.16 nM | 20 ×10⁻⁶ cm/s |  | 0.47 L/kg | 78% | 13.2 µM·h | 0.56 h | 72% | 72.8% |  | 69 µg/mL (≈ 142 µM) | 142000 nM |
| COc1cnc(-n2cc(C)nn2)c2[nH]cc(C(=O)C(=O)N3CCN(C(=O)c4ccccc4)[C@H](C)C3)c12 |  | 0.13 nM | 22.4 ×10⁻⁶ cm/s |  | 0.29 L/kg | 76% | 34.8 µM·h | 1.4 h | 74% | 65.5% | 4.3 mL/min/kg |  | 124000 nM |
| COc1cnc(-c2cnccn2)c2[nH]cc(C(=O)C(=O)N3CCN(C(=O)c4ccccn4)CC3)c12 | > 1.67 h | 0.11 nM |  |  | 1.9 L/kg | 27% | 14.6 µM·h | 4 h | 100% | 85% |  |  | > 300000 nM |

The next lines start with results.

| half-life [1] | EC50 [2] | Papp [3] | half-life [4] | Vd [5] | remaining at 10 min [6] | AUC at 24 h [7] | half-life [8] | remaining at 10 min [9] | bioavailability [10] | clearance [11] | solubility [12] | SMILES | CC50 (MT2) |
| --- | --- | --- | --- | --- | --- | --- | --- | --- | --- | --- | --- | --- | --- |
|  | 0.07 nM | 5.8 ×10⁻⁶ cm/s |  | 0.26 L/kg | 89% | 13 µM·h | 1.5 h | 64% | 52% | 6.1 mL/min/kg |  | COc1cnc(-n2cnc(N3CCOCC3)n2)c2[nH]cc(C(=O)C(=O)N3CCN(C(=O)c4ccccc4)CC3)c12 | 203000 nM |
|  | 0.04 nM | < 1.5 ×10⁻⁶ cm/s |  | 0.4 L/kg | 99% | 0.03 µM·h | 0.5 h | 98% | 0.8% | 57 mL/min/kg |  | COc1cnc(-n2ccc(N)n2)c2[nH]cc(C(=O)C(=O)N3CCN(C(=O)c4ccccc4)CC3)c12 | > 150000 nM |
|  | 0.07 nM | 7.8 ×10⁻⁶ cm/s |  | 0.23 L/kg | 82% | 43.5 µM·h | 1.6 h | 83% | 59% |  |  | COc1cnc(-n2ccnn2)c2[nH]cc(C(=O)C(=O)N3CCN(C(=O)c4ccccc4)CC3)c12 | 225000 nM |
| 1.67 h | 0.09 nM | 2.2 ×10⁻⁶ cm/s | 1.67 h |  |  |  |  |  |  |  |  | COCc1ncn(-c2ncc(OC)c3c(C(=O)C(=O)N4CCN(C(=O)c5ccccc5)[C@H](C)C4)c[nH]c23)n1 | > 300000 nM |
|  | 0.05 nM | 26.1 ×10⁻⁶ cm/s |  | 0.12 L/kg | 94% | 254 µM·h | 3.3 h | 100% | 86% | 0.7 mL/min/kg |  | CCc1ncn(-c2ncc(OC)c3c(C(=O)C(=O)N4CCN(C(=O)c5ccccc5)CC4)c[nH]c23)n1 | 90000 nM |
|  | 0.05 nM | 26 ×10⁻⁶ cm/s |  | 0.23 L/kg | 100% | 15.7 µM·h | 0.9 h | 80% | 43.7% |  | 17 µg/mL (≈ 36 µM) | COc1cnc(-n2ccc(C)n2)c2[nH]cc(C(=O)C(=O)N3CCN(C(=O)c4ccccc4)CC3)c12 | 130000 to 154000 nM |
|  | 0.08 nM | 31.5 ×10⁻⁶ cm/s |  | 0.2 L/kg | 90% | 82 µM·h | 3 h | 84% | 88.4% |  |  | CCc1ncn(-c2ncc(OC)c3c(C(=O)C(=O)N4CCN(C(=O)c5ccccc5)[C@H](C)C4)c[nH]c23)n1 | 281000 nM |
|  | 0.08 nM | 14.3 ×10⁻⁶ cm/s |  | 0.49 L/kg | 78% | 8.6 µM·h | 0.7 h | 83% | 59% | 12 mL/min/kg |  | COc1cnc(-n2ccnn2)c2[nH]cc(C(=O)C(=O)N3CCN(C(=O)c4ccccc4)[C@H](C)C3)c12 | > 150000 nM |
